Screening results deposited in PubChem BioAssay by several laboratories.
An excerpt weighted towards active compounds, which were near 2.2% of everything screened.
PAD4 FP inh: inhibitors of human PAD4; recombinant PAD4, RCA probe fluorescence polarization; hit rate 0.41% among 330,000; inhibition, % at 6.36 µM; Q9UM07;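 active = percent inhibition above a cutoff equal to the mean of all tested compounds plus 3 SD, cut at about 15% in these data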;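 note: 0% = PAD4 with RCA probe and DMSO and 100% = probe without PAD4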
Target sequence (Q9UM07 whole entry, looked up): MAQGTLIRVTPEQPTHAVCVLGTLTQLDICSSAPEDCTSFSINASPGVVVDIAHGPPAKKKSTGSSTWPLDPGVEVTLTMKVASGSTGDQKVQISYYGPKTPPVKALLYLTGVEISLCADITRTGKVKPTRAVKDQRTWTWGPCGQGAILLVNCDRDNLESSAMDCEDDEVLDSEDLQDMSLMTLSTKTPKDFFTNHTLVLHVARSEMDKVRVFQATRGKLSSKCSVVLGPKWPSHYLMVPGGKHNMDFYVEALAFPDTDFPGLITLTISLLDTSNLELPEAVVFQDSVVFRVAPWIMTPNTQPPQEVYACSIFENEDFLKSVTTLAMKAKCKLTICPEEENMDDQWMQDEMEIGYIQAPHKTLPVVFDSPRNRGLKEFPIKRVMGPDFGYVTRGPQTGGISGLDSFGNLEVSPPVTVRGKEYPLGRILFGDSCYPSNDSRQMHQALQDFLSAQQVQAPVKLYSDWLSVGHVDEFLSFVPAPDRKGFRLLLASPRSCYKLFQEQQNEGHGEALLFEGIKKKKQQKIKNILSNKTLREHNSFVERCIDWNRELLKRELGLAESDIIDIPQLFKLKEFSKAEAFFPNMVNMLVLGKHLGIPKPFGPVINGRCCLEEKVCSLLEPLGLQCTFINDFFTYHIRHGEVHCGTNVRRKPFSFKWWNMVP
UBC13 polyUb: blocks human UBC13 polyubiquitin chain formation; TR-FRET; inhibition, % at 20 µM; hit rate 0.47% among 330,000; AID 485273; in the data active = inhibition above about 45%, passing the limit was not always enough
Apaf1 inhib: inhibitors of human Apaf-1 apoptosome | AID 489030 | O14727 | hit rate 0.71% among 330,000 | reconstituted apoptosome caspase-3 activity, DEVD-Rh110 fluorescence | inhibition, % at 20 µM; active = inhibition of at least 40% at 20 µM;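 note: plate controls were DMSO wells for no effect and DEVD-CHO caspase inhibitor wells for full effect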
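Assay system – apoptosome proteins · Medium – Hepes buffer, pH 7.5 · Also added – cytochrome c with DEVD-Rh110 · Timing – 30 min compound preincubation, 50 min activation, room temperature · Detection – Rh110 fluorescence, excitation 480 nm, emission 540 nm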
GSTO1 counter: counter-screen for RBBP9 inhibitors: inhibitors of human GSTO1; recombinant GSTO1, activity-based probe fluorescence polarization; inhibition, % at 5.96 µM; hit rate 1.1% among 300,000; AID 1974;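 active = inhibition above the campaign mean inhibition plus 3 SD, cut at about 35% in these data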;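 note: 0% = GSTO1-1 with DMSO and 100% = wells lacking GSTO1-1 enzyme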
Rin1 Abl inh: inhibitors of human Rin1-Abl protein interaction | TR-FRET Rin1/Abl binding, biochemical | inhibition, % at 7.35 µM | hit rate 0.4% among 360,000 | AID 588664; in the data active = inhibition above about 5%, passing the limit was not always enough
SUMO HTRF inh: inhibitors of human SUMOylation (UBC9) | P63279 | HTRF SUMOylation assay, SAE1/SAE2 + UBC9, in vitro | hit rate 0.36% among 290,000 | inhibition, % at 35 µM; in the data active = inhibition above about 50%, passing the limit was not always enough
Rin1-Abl confirm: confirmation of inhibitors of human Rin1-Abl interaction. hit rate 49% among 1,300. TR-FRET Rin1-Abl binding, purified proteins. shares compounds with Rin1 Abl inh. AID 602124. inhibition, % at 7.35 µM
GFP quench-1: GFP fluorescence interference artifact. inhibitors/quenchers counterscreen. inhibition, % at 6.75 µM. shares compounds with Rin1 Abl inh. AID 602125. hit rate 8.5% among 1,300;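 note: ABL1-eGFP fusion protein alone without its partner RIN1-SBP; 0% = protein with vehicle and 100% = wells lacking protein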
GFP quench DR: counter-screen for Rin1-Abl inhibitors: GFP quenchers, dose response; shares compounds with Rin1 Abl inh; GFP fluorescence interference/quenching counterscreen; IC50, µM; 230 tested, under 10 active; AID 602182; call rule not given here;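 note: ABL1-eGFP fusion protein alone without its RIN1 binding partner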
GFP quench-2: counter-screen for Rin1-Abl interaction inhibitors: GFP fluorescence quenching. shares compounds with Rin1 Abl inh. GFP fluorescence quenching counterscreen, biochemical. IC50, µM. 25 tested, under 10 active; call rule not given here
The depositor's hits bear a star; i = inactive; · = not tested or not shown. Cut-off read from the data, not from the text of the source, unless noted: active = inhibition above about 6.5%; inactive = the rest.

SMILES | PAD4 FP inh | UBC13 polyUb | Apaf1 inhib | GSTO1 counter | Rin1 Abl inh | SUMO HTRF inh | Rin1-Abl confirm | GFP quench-1 | others
Cc1c(C(=O)O)c(O)cc2c1C(=O)c1c(O)c([C@@H]3O[C@H](CO)[C@@H](O)[C@H](O)[C@H]3O)c(O)c(O)c1C2=O | 0.3 | -75.4 | 3.5 | · | 21.3* | · | 26.9* | 5.3
CC(=O)c1cccc(S(=O)(=O)Nc2cccnc2)c1 | 1.7 | 6.6 | 1.6 | -5.7 | 1.5 | 3.3 | · | ·
COc1ccc(OCC(=O)Nc2cc(-c3nn(C)c(=O)c4ccccc34)ccc2N2CCOCC2)cc1 | 4.4 | 19.2 | 15.7 | -0.2 | 1.7 | 4.5 | · | ·
Cc1nn(C)c(C(=O)NNC(=S)NCc2ccccc2)c1Cl | · | 7.3 | -21.2 | · | 7.3* | 3.0 | -3.5 | 0.0
Cc1ccc(S(=O)(=O)N2CCC(C(=O)OCC(=O)N(Cc3ccccc3)C(C)C)CC2)cc1C | · | · | · | · | 1.6 | · | · | ·
O=C1CN(C(=O)COc2ccccc2)CCN1 | -2.3 | -0.9 | 5.4 | 1.2 | 8.5* | 6.6 | -0.5 | -0.9
CCc1cccc(NC(=O)c2sc3nc4n(c(=O)c3c2C)CCC4)c1 | 0.7 | 2.4 | 0.9 | 11.1 | 10.4* | · | -3.2 | -0.2
COc1cccc(C(CNC(=O)C2CCN(C(=O)Nc3ccccc3)CC2)N(C)C)c1 (configuration not stated) | -2.2 | 18.7 | 8.1 | · | -3.3 | · | · | ·
CN(C)c1ncnc2c1ncn2[C@H]1CN(Cc2ccc(Cl)cc2)C[C@@H](CO)O1 | · | · | · | · | 6.9* | · | 3.3 | -2.8
CC(C)c1cc(CNC(=O)C2CCC(=O)N(Cc3ccccc3F)C2)on1 (configuration not stated) | 0.7 | -1.9 | -0.8 | -1.9 | -4.5 | 12.8 | · | ·
COc1cccc(C(O)c2ncc(-c3ccccc3OC)[nH]2)c1 (configuration not stated) | · | · | · | · | -3.6 | · | · | ·
Cc1cc(C)n(-c2cc(Cl)cc(Cl)c2)c(=O)c1C#N | 0.0 | -2.6 | -403.0 | -4.5 | 8.3* | 2.6 | -3.4 | -0.3
CCOc1ccc(NS(=O)(=O)c2ccc(C(=O)N3CC(C)OC(C)C3)cc2)cc1 (configuration not stated) | 0.7 | -7.1 | 9.7 | · | 8.9* | · | 9.7* | -0.1
COc1ccc(/C=N\NC(=O)c2cc(O)c(O)c(O)c2)cc1COc1ccc(C(=O)OCC(C)C)cc1 | -12.1 | -31.4 | 25.8 | 25.7 | 15.3* | -27.4 | 10.9* | 5.8
O=C(Cn1c(=O)n(CCC(=O)N2CCCCC2)c(=O)c2sccc21)NCc1ccccc1 | -1.8 | 2.4 | -0.1 | 8.7 | 0.0 | 5.2 | · | ·
CCCCCCCCCCCCCCC[C@@H](O)[C@@H](N)CO | · | · | · | · | 4.4 | · | · | ·
CCC(=O)NC(c1ccc(C)cc1)c1ccc2cccnc2c1O (configuration not stated) | 2.5 | -21.3 | -4.6 | 0.3 | 10.9* | 4.9 | 6.8* | 2.2
Cc1nc(SC(C)C(=O)NC2CCCC2)c2ccccc2n1 (configuration not stated) | -1.8 | 15.0 | -6.4 | · | -3.1 | · | · | ·
CCC1Cc2c(nc(N)c3c(N)nc(N4CCCCC4)c(C#N)c23)O1 (configuration not stated) | -2.5 | 13.1 | 6.9 | 0.9 | -1.7 | 26.6 | · | ·
Cn1c(=O)c2c(nc(CN3CCN(C(=O)c4ccco4)CC3)n2Cc2cccc(Cl)c2)n(C)c1=O | -4.5 | 9.0 | -5.4 | -0.7 | 7.1* | 2.4 | -2.1 | 1.2
Cc1cccc(C)c1NC(=O)CCCCCC1NC(=O)NC1C (configuration not stated) | -0.8 | 5.4 | -12.6 | -0.8 | 82.4* | 9.7 | 91.0* | -0.3 | GFP quench DR=>67.5
COc1ccc(-c2nc(SCC(=O)Nc3c(F)cccc3F)n[nH]2)cc1 | 2.1 | 3.6 | 2.8 | 0.8 | -1.2 | · | · | ·
Cc1ccc(-n2c(SCC(=O)N3Cc4ccccc4CC3C(=O)O)nnc2-c2cccnc2)c(C)c1 (configuration not stated) | -3.9 | 2.3 | -9.3 | 2.3 | 7.0* | -9.8 | 18.1* | 2.1 | GFP quench DR=>67.6
CCN(CC)C1=CC2=CC(=C(C#N)C#N)CCC2CC1 (configuration not stated) | 10.0 | i | -141.5 | -10.4 | -28.8 | 12.5 | · | ·
CC(C)c1ccc(CNC(=O)C2(C)CCCN2C)cc1 (configuration not stated) | · | · | · | · | 1.9 | · | · | ·
SMILES | PAD4 FP inh | UBC13 polyUb | Apaf1 inhib | GSTO1 counter | Rin1 Abl inh | SUMO HTRF inh | Rin1-Abl confirm | GFP quench-1 | others
COc1cc(C(=O)OCC(=O)Nc2ccc(S(=O)(=O)N3CCCC3)cc2)cc(OC)c1OC | 7.2 | 8.3 | -1.6 | · | 18.0* | · | 29.5* | 0.4 | GFP quench DR=>67.6
CC(C)N(CC(N)=O)C(=O)c1sc2cc(F)ccc2c1Cl | -1.6 | 6.3 | -3.3 | -2.5 | 7.0* | 5.7 | 0.2 | 1.3
COCCNC(=O)C1(C)CCCN(C(=O)c2ccccc2C(F)(F)F)C1 (configuration not stated) | · | · | · | · | -1.5 | · | · | ·
CCCC(=O)NC(c1ccco1)c1cc([N+](=O)[O-])c2cccnc2c1O (configuration not stated) | -6.0 | -45.7 | -3.2 | 27.3 | 9.3* | 7.2 | -2.6 | 4.8
CC1CCN(C(=O)c2[nH]cnc2C(=O)Nc2ccccc2F)CC1 | · | · | · | · | -1.1 | · | · | ·
COc1cccc(-c2cnc(C(O)c3ccc(F)cc3C)[nH]2)c1 (configuration not stated) | · | · | · | · | -2.4 | · | · | ·
CN(CC(=O)Nc1cccc(F)c1)C(=O)c1ccc(OCc2ccccc2)cc1 | -3.9 | 2.6 | -4.4 | · | 12.0* | · | -3.0 | -1.6
O=c1cc(CO)oc(CN2CCN(Cc3ccccc3)CC2)c1O | 3.4 | 0.4 | -14.1 | 11.9 | 5.2 | 14.6 | · | ·
COc1cccc(C=Nc2ccc(N3CCOCC3)cc2)c1O | 3.2 | -3.5 | 5.1 | 4.7 | -3.5 | -0.1 | · | ·
CC(Oc1ccc(Cl)cc1Cl)C(=O)NNC(=O)c1cccnc1 (configuration not stated) | -4.3 | -2.7 | -9.4 | 3.0 | 8.9* | 4.8 | -2.1 | -0.6
COC(=O)[C@H](Cc1ccccc1)[C@@H](C)OS(N)(=O)=O | 0.5 | -3.4 | 5.5 | 1.0 | -0.7 | 26.9 | · | ·
CC1Cc2ccccc2N1C(=O)COC(=O)/C=C/c1cccc(F)c1 (configuration not stated) | -7.7 | 0.6 | 8.7 | · | 12.4* | · | -2.0 | -0.6
COc1ccc(/C=N\NC(=O)c2cc(O)c(O)c(O)c2)cc1CN1CCN(c2ccc(F)cc2)CC1 | -3.2 | · | · | 52.4* | 52.6* | 18.9 | 49.5* | 11.4*
COc1ccc2oc(C(=O)NCC(c3ccco3)N(C)C)c(C)c2c1 (configuration not stated) | 0.9 | 4.3 | 6.6 | 3.8 | 40.3* | · | 44.7* | 1.6 | GFP quench DR=>67.6;GFP quench-2=>67.5
